Test results: article PMC6235520 (Science Advances, 2018)
Several values for one entry are separate records, joined by “and”; a condition that tells them apart may be missing. Equal values may be shown once. Read-outs that look alike come from different tables or passages of the source. One block for each compound: values may come before it.

Assays:
KCNQ1-KCNE3 = experiment: Two-electrode voltage clamp of KCNQ1-KCNE3 in Xenopus oocytes; format: cell-based, human; conditions: 30 μM, across the voltage range studied
Procedure, shortened: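 Human KCNQ1 and KCNE3 cRNAs were injected into defolliculated stage V–VI oocytes (α-subunit cRNA 10 ng total per oocyte) and held 2–5 days at 16°C in Barth's with penicillin/streptomycin. Room-temperature TEVC used bath 96 mM NaCl, 4 mM KCl, 1 mM MgCl2, 1 mM CaCl2, 10 mM Hepes pH 7.6. Test compound was perfused 3 min at 1 ml/min. Prepulses were −80 to +40 mV in 20-mV steps, with tails at −30 mV; n = 8.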

human KCNQ1 = human KCNQ1 (Homo sapiens, UniProt P51787); experiment: Two-electrode voltage clamp of KCNQ1 expressed in Xenopus laevis oocytes; format: cell-based; conditions: for negative shift in the voltage dependence of KCNQ1 activation: 100 μM compound; for effect on KCNQ1 gating kinetics (activation and deactivation rates): MTX 30 µM, CPT1 100 µM
Chain of human KCNQ1 (P51787 whole entry): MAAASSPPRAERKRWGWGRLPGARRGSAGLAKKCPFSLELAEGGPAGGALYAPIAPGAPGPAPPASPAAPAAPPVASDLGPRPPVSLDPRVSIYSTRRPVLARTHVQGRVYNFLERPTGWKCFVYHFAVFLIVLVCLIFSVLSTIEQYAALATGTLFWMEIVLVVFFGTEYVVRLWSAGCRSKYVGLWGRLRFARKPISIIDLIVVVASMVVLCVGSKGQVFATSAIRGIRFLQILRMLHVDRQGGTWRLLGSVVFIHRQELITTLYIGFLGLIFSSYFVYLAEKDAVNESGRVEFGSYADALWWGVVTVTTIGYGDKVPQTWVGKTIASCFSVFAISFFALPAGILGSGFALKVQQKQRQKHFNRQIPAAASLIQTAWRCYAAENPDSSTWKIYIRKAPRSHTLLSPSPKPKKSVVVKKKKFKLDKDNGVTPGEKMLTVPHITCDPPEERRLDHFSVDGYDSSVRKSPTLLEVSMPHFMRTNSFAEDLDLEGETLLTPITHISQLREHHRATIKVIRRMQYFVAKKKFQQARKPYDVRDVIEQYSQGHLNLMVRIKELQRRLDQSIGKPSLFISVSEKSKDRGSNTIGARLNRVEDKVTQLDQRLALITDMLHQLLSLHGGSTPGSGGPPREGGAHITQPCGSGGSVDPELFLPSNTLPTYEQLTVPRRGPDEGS

KCNQ1 = conditions: cited from earlier work
[1] = cited from earlier work
[2] = Pharmacokinetics in rats fed Mallotus philippensis extract; conditions: equates to 2 μg/ml
KCNQ2-R213A/KCNQ3 = experiment: Two-electrode voltage clamp of KCNQ2-R213A/KCNQ3 in Xenopus oocytes; format: cell-based, human; conditions: at a given voltage
KCNQ2/3 channels = conditions: cited from earlier work
KCNQ2/KCNQ3-R242A = experiment: Two-electrode voltage clamp of KCNQ2/KCNQ3-R242A in Xenopus oocytes; format: cell-based, human; conditions: compared with KCNQ2-R213A/KCNQ3 and wild type
KCNQ1-R243A/KCNE1 = experiment: Two-electrode voltage clamp of KCNQ1-R243A/KCNE1 in Xenopus oocytes; format: cell-based, human; conditions: MTX 10 μM; CPT1 100 µM
Procedure, shortened: (§1)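 Mutant channels were made by site-directed mutagenesis and expressed from human cRNA (α-subunit 10 ng per oocyte) in stage V–VI oocytes for 2–5 days at 16°C. Room-temperature TEVC used a pH 7.6 Hepes-buffered bath with 4 mM KCl. Compound was perfused for 3 min, then currents were recorded at −80 to +40 mV in 20-mV steps. Fold current augmentation was plotted against voltage.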

hERG = conditions: cited from earlier work
[3] = rats fed Mallotus philippensis extract; cited from earlier work
KCNQ1-KCNE1 = KCNQ1-KCNE1 (Homo sapiens, UniProt P51787); experiment: Two-electrode voltage clamp of KCNQ1-KCNE1 in Xenopus oocytes; format: cell-based
Chain of KCNQ1-KCNE1 (P51787 whole entry): as above

KCNQ1-KCNE4 = experiment: Two-electrode voltage clamp of KCNQ1-KCNE4 in Xenopus oocytes; format: cell-based, human; conditions: 30 μM
Procedure, shortened: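 Oocytes (stage V–VI, defolliculated) were co-injected with human KCNQ1 and KCNE4 cRNAs (α-subunit 10 ng total) and kept 2–5 days at 16°C. TEVC was run at room temperature in 4 mM KCl/96 mM NaCl Hepes bath, pH 7.6, after 3-min gravity perfusion of 30 μM test compound. Raw tail currents at −30 mV followed prepulses from −80 to +40 mV; n = 5.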

KCNQ1-R243A = experiment: Two-electrode voltage clamp of KCNQ1-R243A mutant in Xenopus oocytes; format: cell-based, human; conditions: MTX 10 μM; CPT1 100 µM
Procedure, shortened: as §1

BK = conditions: cited from earlier work
KCNQ2-R213A/KCNQ3-R242A = experiment: Two-electrode voltage clamp of KCNQ2-R213A/KCNQ3-R242A; format: cell-based, human

Compound: CC(=O)c1c(O)c(C)c(O)c(Cc2c(O)c3c(c(C(=O)/C=C/c4ccccc4)c2O)OC(C)(C)C=C3)c1O [MTX, mallotoxin]
- effect on KCNQ1-KCNE3 channels (KCNQ1-KCNE3): moderately inhibited
- shift in KCNQ1 activation voltage dependence (human KCNQ1; 30 μM MTX): −27 mV
- effect on KCNQ1 current in presence of UCL2077 (human KCNQ1; 30 μM MTX, UCL2077 10 μM, hyperpolarized voltages): still augmented
- rescue of KCNQ1 from inhibition by UCL2077 (human KCNQ1; 30 μM MTX, UCL2077 10 μM, positive voltages): ineffective
- negative shift in the voltage dependence of KCNQ1 activation (human KCNQ1): −27 mV
- MTX effects on KCNQ1 in high extracellular K+ (human KCNQ1; 50 mM extracellular K+, 10 µM MTX): preserved
- EC50 (human KCNQ1; EC50 (dose response) for the ΔV0.5 activation of KCNQ1): 9.4 ± 0.1 µM
- EC50 (human KCNQ1; KCNQ1 activation EC50, at −40 mV): 9.9 µM and 10 µM
- effect on KCNQ1 gating kinetics (activation and deactivation rates) (human KCNQ1): speeded KCNQ1 activation and slowed its deactivation
- KCNQ1 current fold increase (human KCNQ1; at −40 mV, 30 μM): 5.4 fold
- effect on KCNQ1 potassium channel (KCNQ1): activate
- toxicity [1]: toxic in large doses
- plasma level converted to molar concentration [2]: 4 µM
- MTX-induced shift in the V0.5 of activation versus wild-type KCNQ2/3 (KCNQ2-R213A/KCNQ3): slightly greater
- effect on KCNQ2/3 channels (KCNQ2/3 channels): activates
- efficacy of MTX on KCNQ2/KCNQ3-R242A channels (KCNQ2/KCNQ3-R242A): even more efficacious
- sensitivity of KCNQ1-R243A/KCNE1 complexes to compound (KCNQ1-R243A/KCNE1): completely insensitive
- effect on hERG potassium channel (hERG): activate
- oral bioavailability [3]: > 20%
- plasma concentrations [3]: > 2000 ng/mL
- EC50 (KCNQ1-KCNE1): 27.9 ± 0.3 µM
- shift of V0.5 of activation of KCNQ1-KCNE1 (KCNQ1-KCNE1; 30 μM MTX): −45 mV
- effect on KCNQ1-KCNE1 currents (KCNQ1-KCNE1; 30 μM, across the voltage range tested): strongly augmented
- effect on KCNQ1-KCNE4 activity (KCNQ1-KCNE4): minor augmentation
- sensitivity of KCNQ1-R243A to compound (KCNQ1-R243A): completely insensitive
- effect on BK potassium channel (BK): activate
- sensitivity of RA-RA KCNQ2/3 channels to MTX (KCNQ2-R213A/KCNQ3-R242A): insensitive

- EC50 (human KCNQ1): 0.1 µM
- negative shift in the voltage dependence of KCNQ1 activation (human KCNQ1): −5 mV
- potency on KCNQ1 relative to MTX (human KCNQ1; CPT1 versus MTX): 100 fold
- KCNQ1 current fold increase (human KCNQ1; at −60 mV, 100 μM): 2.7 fold
Compound: CCC1=C(O)C(=O)CC1 [CPT1, 3-ethyl-2-hydroxy-2-cyclopenten-1-one]
- effect on KCNQ1 gating kinetics (activation and deactivation rates) (human KCNQ1): statistically significant speeding of activation and slowing of deactivation
- sensitivity of KCNQ1-R243A/KCNE1 complexes to compound (KCNQ1-R243A/KCNE1): eliminated
- sensitivity of KCNQ1-R243A to compound (KCNQ1-R243A): eliminated
